In the library only some 2.4% were active in any assay of this set; here they are far more common.
MMP-13 inhibitor: inhibitors of human MMP13; MMP-13 fTHP FRET cleavage, Mca fluorescence; inhibition, % at 4 µM; actives 0.07% (n = 65,000);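 active means inhibition above the mean of compound-free control plate wells plus 3 SD, cut at about 14% in these data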;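 further: 0% = DMSO wells and 100% = wells with reference MMP-13 inhibitor after basal subtraction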
Ec RNAP inh: Escherichia coli RNA polymerase inhibition | E. coli RNA polymerase, fluorescence transcription assay | inhibition, %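 (tested at 10 µM)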 | actives 0.2% (n = 62,000) | AID 559; in the data active means inhibition above about 20%;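 further: 0% = enzyme without compound and 100% = no enzyme blank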
Target sequence (P0A8V2 whole entry, looked up): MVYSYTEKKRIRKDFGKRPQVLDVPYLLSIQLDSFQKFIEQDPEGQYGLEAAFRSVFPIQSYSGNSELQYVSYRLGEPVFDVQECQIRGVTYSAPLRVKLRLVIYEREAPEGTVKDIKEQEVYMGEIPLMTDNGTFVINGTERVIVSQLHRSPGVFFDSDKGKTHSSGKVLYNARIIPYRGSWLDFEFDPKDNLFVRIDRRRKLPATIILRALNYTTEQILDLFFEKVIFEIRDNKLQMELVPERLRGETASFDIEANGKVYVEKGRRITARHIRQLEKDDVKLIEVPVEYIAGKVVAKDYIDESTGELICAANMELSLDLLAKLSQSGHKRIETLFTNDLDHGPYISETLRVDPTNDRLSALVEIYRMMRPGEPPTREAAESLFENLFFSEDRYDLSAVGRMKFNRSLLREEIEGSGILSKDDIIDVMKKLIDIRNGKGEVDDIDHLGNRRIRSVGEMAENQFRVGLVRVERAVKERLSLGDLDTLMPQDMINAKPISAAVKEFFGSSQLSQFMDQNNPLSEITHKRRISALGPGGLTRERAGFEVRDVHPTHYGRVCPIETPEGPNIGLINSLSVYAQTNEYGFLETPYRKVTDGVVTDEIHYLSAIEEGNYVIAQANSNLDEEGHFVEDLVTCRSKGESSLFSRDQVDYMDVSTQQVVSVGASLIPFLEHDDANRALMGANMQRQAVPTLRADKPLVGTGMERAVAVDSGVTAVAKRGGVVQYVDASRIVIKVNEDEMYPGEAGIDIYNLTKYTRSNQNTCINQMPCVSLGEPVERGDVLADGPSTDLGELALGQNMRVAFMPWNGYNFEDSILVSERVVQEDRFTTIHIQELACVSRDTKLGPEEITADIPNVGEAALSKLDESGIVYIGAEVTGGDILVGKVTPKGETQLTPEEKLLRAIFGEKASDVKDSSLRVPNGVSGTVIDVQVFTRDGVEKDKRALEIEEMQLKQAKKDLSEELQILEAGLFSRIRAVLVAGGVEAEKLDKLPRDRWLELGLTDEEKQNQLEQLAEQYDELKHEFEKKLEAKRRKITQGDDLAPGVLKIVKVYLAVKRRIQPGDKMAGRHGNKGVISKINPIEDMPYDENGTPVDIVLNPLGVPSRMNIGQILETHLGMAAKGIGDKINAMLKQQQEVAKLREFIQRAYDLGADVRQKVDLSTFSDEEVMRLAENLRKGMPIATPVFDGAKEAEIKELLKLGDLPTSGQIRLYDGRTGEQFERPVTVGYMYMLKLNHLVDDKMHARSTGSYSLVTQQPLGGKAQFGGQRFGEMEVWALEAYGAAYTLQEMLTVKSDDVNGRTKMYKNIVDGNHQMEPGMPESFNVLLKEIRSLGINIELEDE
SF1 activator: activates the human nuclear receptor SF-1; activation, % at 10 µM; actives 1.9% (n = 65,000); Q13285; CHO-K1 Gal4-SF-1 LBD luciferase reporter; % increase over DMSO SF-1-specific signal; AID 522;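 active means activation above the mean activation of all tested compounds plus 3 SD, cut at about 50% in these data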
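Assay system: CHO-K1 cells co-transfected with Gal4 DBD–human SF-1 LBD, 5xGal4 luciferase reporter; doses: 10 µM only; incubation: 20 h compound exposure at 37 °C after 1 h cell settling; signal: luciferase light emission; evaluation: percent activation versus DMSO; repeats: one test per compound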
HePTP inh: blocks human HePTP tyrosine phosphatase. P35236. recombinant HePTP phosphatase activity, OD absorbance. inhibition, % at 20 µM. actives 0.64% (n = 110,000). AID 521; in the data active means inhibition above about 50%;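 further: plate controls were vehicle for no effect and reference inhibitor for full effect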
RORa activator: activates the human nuclear receptor RORA | actives 1.5% (n = 65,000) | activation, % at 10 µM | CHO-K1 Gal4-RORA LBD luciferase reporter, luminescence; percent increase over mock-subtracted basal signal | P35398;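 active means activation above the mean of all tested compounds plus 3 SD, cut at about 49% in these data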;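 further: 0% = DMSO-treated RORA cells and 100% = added signal equal to DMSO minus mock-transfected cells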
AP complement: alternative pathway complement inhibition, orthogonal assay; Human serum alternative complement pathway, LPS-coated ELISA, C3 deposition; tested in compound mixtures; inhibition, % at 5 µM; actives 0.08% (n = 62,000);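 active means inhibition above 30% in each of the two pooled mixtures holding the compound, so the lower value exceeds 30%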;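 further: 0% = serum in Mg-EGTA without compound and 100% = EDTA serum blank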
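Medium: diluted human serum in Mg2+-EGTA GVB++. Assay system: human serum complement alternative pathway, C3 deposition onto LPS. Also added: Plate-bound LPS. Technique: Anti-C3 ELISA, OD 450 nm. Measure: percent inhibition. Incubation: 1 h at 37 °C. Dosing: 5 µM each compound, pools of ten, 50 µM per pool.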
The depositor's hits bear a star; i = inactive; / = no result shown; ! = not confirmed by another sample.

SMILES | MMP-13 inhibitor | Ec RNAP inh | SF1 activator | HePTP inh | RORa activator | AP complement
CCCc1cc(=O)n2[nH]c(-c3cccc(C)c3)cc2n1 | / | / | / | 5.1 | / | /
O=C(O)c1ccc2c(c1)C1C=CCC1C(c1ccc([N+](=O)[O-])cc1)N2 (configuration not stated) | / | / | / | 102.2* | / | /
O=C(Nc1nc(-c2ccccc2)cs1)c1cccs1 | -0.7 | 10.3 | 18.3 | 3.1 | 56.6* | 13.2
Fc1ccc2nc3[nH]c4ccccc4c3nc2c1 | -5.4 | 6.5 | 89.5* | 3.7 | 38.6 | 6.0
COC(=O)C1=C(C)N(C)C(C)=C(C(=O)OC)C1c1ccsc1 | 6.3 | -4.0 | 14.0 | 105.1*! | 15.4 | -1.6
Clc1ccc(Nc2ncnc3c2cnn3-c2ccccc2)cc1 | -11.8 | 2.1 | 21.5 | 8.1 | 71.9* | 10.0
O=C(O)CCCN1C(=O)/C(=C/c2cn(-c3ccccc3)nc2-c2cccc([N+](=O)[O-])c2)SC1=S | / | / | / | 104.1* | / | /
CCOc1ccccc1NC(=O)COc1ccc(Br)cc1 | / | / | / | -1.6 | / | /
CCCC(=O)Nc1ccc(NC(=O)Cc2ccccc2)cn1 | 6.1 | 8.9 | 12.6 | 3.9 | 6.4 | -4.4
Cc1ccc(C(=O)Nc2nc(-c3ccc(F)cc3)cs2)cc1 | / | / | / | 8.4 | / | /
CCOC(=O)C1CCN(C(=S)Nc2ccc(OCC)cc2)CC1 | / | / | / | -2.0 | / | /
Cc1cc(N)n2ncc(-c3cccc(Br)c3)c2n1 | -75.6 | 5.2 | 59.3* | -14.4 | 43.6 | 11.2
Cc1ccc(NC(=O)c2noc3c2CCCCC3)cc1 | 3.8 | 5.3 | 34.7 | 4.0 | 55.5* | 2.0
COc1ccc(/C=N/N2CCN(Cc3ccc(Cl)cc3)CC2)cc1OCc1ccccc1 | / | / | / | 3.0 | / | /
CCOC(=O)c1ccccc1NC(=O)Cn1cnc2c(cnn2C(C)(C)C)c1=O | -4.2 | -0.1 | 4.6 | 2.3 | 2.4 | 18.8
O=C(O)/C(=C\c1ccccc1)NC(=O)c1ccccc1I | / | / | / | 3.0 | / | /
COCCN1C(=O)/C(=C\c2ccc(N(C)C)cc2)C(C(=O)OC)=C1C | / | / | / | 7.9 | / | /
Nc1nc(-c2ccccc2)cc(N2CCOCC2)n1 | / | / | / | 105.5* | / | /
COc1ccc(OCCCSc2ncccn2)cc1 | 7.0 | 2.7 | 40.6 | -1.1 | 63.0* | 18.5
CC(C)CC(=O)N1c2ccccc2NC2=C(C(=O)CC(C)(C)C2)C1c1ccc2c(c1)OCO2 (configuration not stated) | / | / | / | 2.7 | / | /
COc1cc2oc(=O)cc(C)c2cc1C=O | / | / | / | -6.3 | / | /
S=C(c1ccc(-c2cccc(Cl)c2)o1)N1CCOCC1 | 0.2 | 5.3 | 33.6 | 13.4 | 61.1* | 11.0
Cn1c(=O)n(CCOc2ccc(F)cc2)c2ccccc21 | / | / | / | 3.7 | / | /
COC(=O)CSC1=NC(=O)/C(=C/c2cccc(OC)c2)S1 | / | / | / | -6.8 | / | /
O=C(CC(Nc1ccc(F)cc1)C(=O)O)c1ccccc1 (configuration not stated) | 1.6 | 5.8 | 41.7 | 4.3 | 62.0* | -2.3
SMILES | MMP-13 inhibitor | Ec RNAP inh | SF1 activator | HePTP inh | RORa activator | AP complement
CC(=O)Nc1ccc(Nc2ncnc3c2cnn3-c2cccc(C)c2)cc1 | -14.8 | 3.6 | 24.3 | 4.4 | 65.7* | 12.6
CCCCOC(=O)c1cccc(NC(=O)COc2ccc(C)cc2C)c1 | / | / | / | 9.0 | / | /
c1coc(-c2nnc(NC3=NCCC3)o2)c1 | 2.8 | 3.9 | 61.4* | 0.6 | 31.6 | 5.3
Cc1cc2c(cc1C)NC(c1c(C)n(C)n(-c3ccccc3)c1=O)C1=C(CC(C)(C)CC1=O)N2 (configuration not stated) | 0.7 | / | 61.6* | / | 35.6 | /
CC1CCN(S(=O)(=O)c2cccs2)CC1 | / | / | / | -3.8 | / | /
O=C1NC(=S)S/C1=C\c1ccc(-c2ccc(Cl)c(C(=O)O)c2)o1 | / | / | / | 101.1* | / | /
O=C1NC(=S)S/C1=C/c1ccc(O)c(Br)c1 | / | / | / | 103.6* | / | /
COc1ccccc1NCN1C(=O)S/C(=C\c2ccc(C(C)C)cc2)C1=O | / | / | / | 6.1 | / | /
O=C(O)CCC(NS(=O)(=O)c1ccc(N2CCCC2=O)cc1)C(=O)O (configuration not stated) | 0.9 | 4.1 | 2.2 | 1.7 | -8.2 | 13.7
Cc1cc(C(=O)Nc2ccc(O)c(C(=O)O)c2)oc1C | / | / | / | -7.2 | / | /
Oc1ccc(Br)cc1C=Nc1cccc2ccccc12 | / | / | / | 8.4 | / | /
CCOC(=O)c1ccc(-c2ccc(/C=C3/SC(=S)N(CC(=O)O)C3=O)o2)cc1 | / | / | / | 54.5* | / | /
O=C1NC(=S)N/C1=C/c1ccc(-c2cc([N+](=O)[O-])ccc2Cl)o1 | / | / | / | 80.2* | / | /
O=C1NC(=O)N(c2cccc(Br)c2)C(=O)/C1=C/C=C/c1ccccc1 | / | / | / | 12.1 | / | /
O=C1NC(=O)C(=Cc2ccc(O)c(Cl)c2)C(=O)N1 | / | / | / | 6.0 | / | /
O=C1/C(=C/c2ccc(-c3ccc([N+](=O)[O-])cc3)o2)SC(=S)N1Cc1ccco1 | / | / | / | 63.6* | / | /
C=CCOc1ccc(/C=C2\C(=O)N(c3ccc(S(N)(=O)=O)cc3)N=C2C)cc1OC | / | / | / | 20.1 | / | /
Cc1onc(-c2c(Cl)cccc2Cl)c1C(=O)NCCc1ccccc1 | / | / | / | -0.5 | / | /
COc1ccc(C2CC(=O)C3=C(C2)Nc2ccccc2NC3c2ccccc2OCc2ccccc2)cc1OC (configuration not stated) | / | / | / | 5.5 | / | /
COC(=O)CCC(=O)Nc1c(C)cc(C)cc1C | / | / | / | 9.6 | / | /
Cc1ccccc1-c1nnc(-c2ccc(Br)cc2)o1 | -13.8 | -6.5 | 76.8* | 2.8 | 32.5 | 19.6
Nc1ccccc1SCc1cn2ccccc2n1 | -3.5 | / | 29.6 | / | 49.3* | /
CC(=O)Nc1ccc(S(=O)(=O)Nc2cccc(C)c2C)cc1 | / | / | / | -2.6 | / | /
COc1ccc2c(Cl)c(C(=O)NC3CCS(=O)(=O)C3)sc2c1 (configuration not stated) | 4.2 | -0.7 | 49.5* | -7.4 | 35.4 | 22.0
CSCCNC(=O)c1ccc(C(C)(C)C)cc1 | -3.1 | -1.8 | 72.7* | 6.9 | 73.1* | 4.4
SMILES | MMP-13 inhibitor | Ec RNAP inh | SF1 activator | HePTP inh | RORa activator | AP complement
COc1cccc(CNc2ccc3c(c2)ncn3C(C)C)c1OC | -5.3 | 2.0 | 54.8* | 1.5 | 27.1 | 15.5
O=c1c2c3c(sc2n2cnnc2n1C1CCCCC1)CCC3 | 20.1* | 7.2 | -0.3 | 4.2 | -10.4 | /
CC(=O)c1c(C)[nH]c(C(=O)CSc2nnc(CN3CCCCCC3=O)n2-c2ccccn2)c1C | 4.3 | 3.5 | 10.1 | -2.4 | -1.7 | 11.3
N#C/C(=C/c1ccc(-c2cc(Cl)ccc2Cl)o1)C(=O)O | / | / | / | -1.3 | / | /
O=C(CSc1nnc(-c2cccs2)o1)N1CCCCC1 | 0.5 | 6.1 | 63.4* | 4.9 | 45.3 | 28.0
O=C(/C=C/c1ccco1)Nc1ccccc1[N+](=O)[O-] | / | / | / | 83.9* | / | /
COC(=O)c1sccc1NC(=O)c1sc2ccccc2c1Cl | / | / | / | -8.1 | / | /
Fc1ccc(CSc2nnc(-c3cccs3)o2)cc1 | 1.8 | 4.5 | 43.0 | 1.2 | 25.2 | -3.5
Cc1nc(-c2ccccc2)nc2[nH]c(=O)n(-c3ccccc3)c(=O)c12 | -2.2 | 7.3 | 35.9 | 6.3 | 60.3* | 10.9
CCCCCCOc1ccc(OCC(O)CN2C(=O)NC(C)(C)C2=O)cc1 (configuration not stated) | -0.4 | -6.9 | 35.9 | 6.8 | 62.0* | 11.3
O=C(Nc1nc(-c2ccccc2)ns1)c1cccs1 | 2.1 | 1.5 | 75.5* | 10.0 | 34.1 | 14.5

Screening data deposited in PubChem by several laboratories.
